Results reported in ChEMBL document CHEMBL3585335, “Isolation and Synthetic Diversification of Jadomycin 4-Amino-l-phenylalanine” (J Nat Prod, 2015).
The source made the active and inactive calls.

Legend:
A549 = assay: Cytotoxicity against human A549 cells assessed as cell growth at 1 x 10^-5 M; assay type: functional, cell-based
Procedure, shortened: (§1)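 Run by the NCI Developmental Therapeutics Program (DTP) as its one-dose screen across the 60 human tumour cell line panel.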

NCI-H322M = assay: Cytotoxicity against human NCI-H322M cells assessed as cell growth at 1 x 10^-5 M; assay type: functional, cell-based; procedure, shortened: as §1
NCI-H23 = assay: Cytotoxicity against human NCI-H23 cells assessed as cell growth at 1 x 10^-5 M; assay type: functional, cell-based; procedure, shortened: as §1
HOP-62 = assay: Cytotoxicity against human HOP62 cells assessed as cell growth at 1 x 10^-5 M; assay type: functional, cell-based; procedure, shortened: as §1
K562 = assay: Cytotoxicity against human K562 cells assessed as cell growth at 1 x 10^-5 M; assay type: functional, cell-based; procedure, shortened: as §1
T47D = assay: Cytotoxicity against human T47D cells assessed as cell growth at 1 x 10^-5 M; assay type: functional, cell-based
Procedure, shortened: (§2)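 Tested by the NCI Developmental Therapeutics Program in its one-dose screen across the 60 human tumour cell line panel.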

SNB-75 = assay: Cytotoxicity against human SNB75 cells assessed as cell growth at 1 x 10^-5 M; assay type: functional, cell-based; procedure, shortened: as §1
OVCAR-3 = assay: Cytotoxicity against human OVCAR3 cells assessed as cell growth at 1 x 10^-5 M; assay type: functional, cell-based; procedure, shortened: as §1
Malme-3M = assay: Cytotoxicity against human MALME-3M cells assessed as cell growth at 1 x 10^-5 M; assay type: functional, cell-based; procedure, shortened: as §1
Escherichia coli [1] = assay: Effect on photodynamic inactivation in Escherichia coli pUC19 DNA assessed as photo-mediated DNA cleavage at 10 to 100 uM by ethidium bromide gel-electrophoresis analysis
MDA-MB-435 = assay: Cytotoxicity against human MDA-MB-435 cells assessed as cell growth at 1 x 10^-5 M; assay type: functional, cell-based; procedure, shortened: as §1
Escherichia coli [2] = assay: Effect on Copper-mediated Escherichia coli pUC19 DNA cleavage at 100 uM by gel-electrophoresis analysis
SK-MEL-5 = assay: Cytotoxicity against human SK-MEL-5 cells assessed as cell growth at 1 x 10^-5 M; assay type: functional, cell-based; procedure, shortened: as §1
HOP-92 = assay: Cytotoxicity against human HOP92 cells assessed as cell growth at 1 x 10^-5 M; assay type: functional, cell-based; procedure, shortened: as §1
MDA-MB-231 = assay: Cytotoxicity against human MDA-MB-231 cells assessed as cell growth at 1 x 10^-5 M; assay type: functional, cell-based; procedure, shortened: as §1
UACC-62 = assay: Cytotoxicity against human UACC62 cells assessed as cell growth at 1 x 10^-5 M; assay type: functional, cell-based; procedure, shortened: as §2
TK-10 = assay: Cytotoxicity against human TK10 cells assessed as cell growth at 1 x 10^-5 M; assay type: functional, cell-based; procedure, shortened: as §2
SR = assay: Cytotoxicity against human SR cells assessed as cell growth at 1 x 10^-5 M; assay type: functional, cell-based; procedure, shortened: as §1
NCI/ADR-RES = assay: Cytotoxicity against human NCI-ADR-RES cells assessed as cell growth at 1 x 10^-5 M; assay type: functional, cell-based; procedure, shortened: as §1
MCF7 = assay: Cytotoxicity against human MCF7 cells assessed as cell growth at 1 x 10^-5 M; assay type: functional, cell-based; procedure, shortened: as §1
Hs-578T = assay: Cytotoxicity against human Hs578T cells assessed as cell growth at 1 x 10^-5 M; assay type: functional, cell-based; procedure, shortened: as §1
HL-60(TB) = assay: Cytotoxicity against human HL-60(TB) cells assessed as cell growth at 1 x 10^-5 M; assay type: functional, cell-based
Procedure, shortened: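 Run by the NCI Developmental Therapeutics Program (DTP) within its 60 human tumour cell line one-dose screen.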

LOX IMVI = assay: Cytotoxicity against human LOXIMVI cells assessed as cell growth at 1 x 10^-5 M; assay type: functional, cell-based; procedure, shortened: as §1
SK-MEL-2 = assay: Cytotoxicity against human SK-MEL-2 cells assessed as cell growth at 1 x 10^-5 M; assay type: functional, cell-based; procedure, shortened: as §1
HCC 2998 = assay: Cytotoxicity against human HCC2998 cells assessed as cell growth at 1 x 10^-5 M; assay type: functional, cell-based; procedure, shortened: as §1
SW-620 = assay: Cytotoxicity against human SW620 cells assessed as cell growth at 1 x 10^-5 M; assay type: functional, cell-based; procedure, shortened: as §2
HCT-15 = assay: Cytotoxicity against human HCT15 cells assessed as cell growth at 1 x 10^-5 M; assay type: functional, cell-based; procedure, shortened: as §1
OVCAR-4 = assay: Cytotoxicity against human OVCAR4 cells assessed as cell growth at 1 x 10^-5 M; assay type: functional, cell-based; procedure, shortened: as §1
CCRF-CEM = assay: Cytotoxicity against human CCRF-CEM cells assessed as cell growth at 1 x 10^-5 M; assay type: functional, cell-based; procedure, shortened: as §1
SNB-19 = assay: Cytotoxicity against human SNB19 cells assessed as cell growth at 1 x 10^-5 M; assay type: functional, cell-based; procedure, shortened: as §1
SK-MEL-28 = assay: Cytotoxicity against human SK-MEL-28 cells assessed as cell growth at 1 x 10^-5 M; assay type: functional, cell-based; procedure, shortened: as §1
UACC-257 = assay: Cytotoxicity against human UACC257 cells assessed as cell growth at 1 x 10^-5 M; assay type: functional, cell-based; procedure, shortened: as §2
OVCAR-5 = assay: Cytotoxicity against human OVCAR5 cells assessed as cell growth at 1 x 10^-5 M; assay type: functional, cell-based; procedure, shortened: as §1
SF-268 = assay: Cytotoxicity against human SF268 cells assessed as cell growth at 1 x 10^-5 M; assay type: functional, cell-based; procedure, shortened: as §1
IGROV-1 = assay: Cytotoxicity against human IGROV1 cells assessed as cell growth at 1 x 10^-5 M; assay type: functional, cell-based; procedure, shortened: as §1
BT-549 = assay: Cytotoxicity against human BT549 cells assessed as cell growth at 1 x 10^-5 M; assay type: functional, cell-based; procedure, shortened: as §1
HCT-116 = assay: Cytotoxicity against human HCT116 cells assessed as cell growth at 1 x 10^-5 M; assay type: functional, cell-based; procedure, shortened: as §1
KM12 = assay: Cytotoxicity against human KM12 cells assessed as cell growth at 1 x 10^-5 M; assay type: functional, cell-based; procedure, shortened: as §1
UO-31 = assay: Cytotoxicity against human UO31 cells assessed as cell growth at 1 x 10^-5 M; assay type: functional, cell-based; procedure, shortened: as §2
SN12C = assay: Cytotoxicity against human SN12C cells assessed as cell growth at 1 x 10^-5 M; assay type: functional, cell-based; procedure, shortened: as §1
HT-29 = assay: Cytotoxicity against human HT-29 cells assessed as cell growth at 1 x 10^-5 M; assay type: functional, cell-based; procedure, shortened: as §1
DU-145 = assay: Cytotoxicity against human DU145 cells assessed as cell growth at 1 x 10^-5 M; assay type: functional, cell-based; procedure, shortened: as §1
SF-539 = assay: Cytotoxicity against human SF539 cells assessed as cell growth at 1 x 10^-5 M; assay type: functional, cell-based; procedure, shortened: as §1
SF-295 = assay: Cytotoxicity against human SF295 cells assessed as cell growth at 1 x 10^-5 M; assay type: functional, cell-based; procedure, shortened: as §1
CAKI-1 = assay: Cytotoxicity against human Caki1 cells assessed as cell growth at 1 x 10^-5 M; assay type: functional, cell-based; procedure, shortened: as §1
OVCAR-8 = assay: Cytotoxicity against human OVCAR8 cells assessed as cell growth at 1 x 10^-5 M; assay type: functional, cell-based; procedure, shortened: as §1
ACHN = assay: Cytotoxicity against human ACHN cells assessed as cell growth at 1 x 10^-5 M; assay type: functional, cell-based; procedure, shortened: as §1
A498 = assay: Cytotoxicity against human A498 cells assessed as cell growth at 1 x 10^-5 M; assay type: functional, cell-based; procedure, shortened: as §1
NCI-H522 = assay: Cytotoxicity against human NCI-H522 cells assessed as cell growth at 1 x 10^-5 M; assay type: functional, cell-based; procedure, shortened: as §1
786-0 = assay: Cytotoxicity against human 786-0 cells assessed as cell growth at 1 x 10^-5 M; assay type: functional, cell-based; procedure, shortened: as §1
COLO 205 = assay: Cytotoxicity against human COLO205 cells assessed as cell growth at 1 x 10^-5 M; assay type: functional, cell-based; procedure, shortened: as §1
NCI-H460 = assay: Cytotoxicity against human NCI-H460 cells assessed as cell growth at 1 x 10^-5 M; assay type: functional, cell-based; procedure, shortened: as §1
MOLT-4 = assay: Cytotoxicity against human MOLT4 cells assessed as cell growth at 1 x 10^-5 M; assay type: functional, cell-based; procedure, shortened: as §1
SK-OV-3 = assay: Cytotoxicity against human SKOV3 cells assessed as cell growth at 1 x 10^-5 M; assay type: functional, cell-based; procedure, shortened: as §1
RXF 393 = assay: Cytotoxicity against human RXF393 cells assessed as cell growth at 1 x 10^-5 M; assay type: functional, cell-based; procedure, shortened: as §1
Escherichia coli [3] = assay: Effect on Copper-mediated Escherichia coli pBR322 DNA cleavage at 100 uM by gel-electrophoresis analysis
M14 = assay: Cytotoxicity against human M14 cells assessed as cell growth at 1 x 10^-5 M; assay type: functional, cell-based; procedure, shortened: as §1
MDA-MB-468 = assay: Cytotoxicity against human MDA-MB-468 cells assessed as cell growth at 1 x 10^-5 M; assay type: functional, cell-based; procedure, shortened: as §1
PC-3 = assay: Cytotoxicity against human PC3 cells assessed as cell growth at 1 x 10^-5 M; assay type: functional, cell-based; procedure, shortened: as §1
U-251 = assay: Cytotoxicity against human U251 cells assessed as cell growth at 1 x 10^-5 M; assay type: functional, cell-based; procedure, shortened: as §2
NCI-H226 = assay: Cytotoxicity against human NCI-H226 cells assessed as cell growth at 1 x 10^-5 M; assay type: functional, cell-based; procedure, shortened: as §1

CCCCCCCCC(=O)Nc1ccc(C[C@H]2C(=O)OC3c4cc(C)cc(O)c4C4=C(C(=O)c5c(O[C@H]6C[C@@H](O)[C@@H](O)[C@H](C)O6)cccc5C4=O)N32)cc1 (stereo partly specified)
inactive: growth inhibition (GI) (A549) | growth inhibition (GI) (NCI-H322M) | growth inhibition (GI) (NCI-H23) | growth inhibition (GI) (HOP-62) | growth inhibition (GI) (K562) | growth inhibition (GI) (T47D) | growth inhibition (GI) (SNB-75) | growth inhibition (GI) (OVCAR-3) | growth inhibition (GI) (Malme-3M) | Activity (Escherichia coli [1]) | growth inhibition (GI) (MDA-MB-435) | Activity (Escherichia coli [2]) | growth inhibition (GI) (SK-MEL-5) | growth inhibition (GI) (HOP-92) | growth inhibition (GI) (MDA-MB-231) | growth inhibition (GI) (UACC-62) | growth inhibition (GI) (TK-10) | growth inhibition (GI) (SR) | growth inhibition (GI) (NCI/ADR-RES) | growth inhibition (GI) (MCF7) | growth inhibition (GI) (Hs-578T) | growth inhibition (GI) (HL-60(TB)) | growth inhibition (GI) (LOX IMVI) | growth inhibition (GI) (SK-MEL-2) | growth inhibition (GI) (HCC 2998) | growth inhibition (GI) (SW-620) | growth inhibition (GI) (HCT-15) | growth inhibition (GI) (OVCAR-4) | growth inhibition (GI) (CCRF-CEM) | growth inhibition (GI) (SNB-19) | growth inhibition (GI) (SK-MEL-28) | growth inhibition (GI) (UACC-257) | growth inhibition (GI) (OVCAR-5) | growth inhibition (GI) (SF-268) | growth inhibition (GI) (IGROV-1) | growth inhibition (GI) (BT-549) | growth inhibition (GI) (HCT-116) | growth inhibition (GI) (KM12) | growth inhibition (GI) (UO-31) | growth inhibition (GI) (SN12C) | growth inhibition (GI) (HT-29) | growth inhibition (GI) (DU-145) | growth inhibition (GI) (SF-539) | growth inhibition (GI) (SF-295) | growth inhibition (GI) (CAKI-1) | growth inhibition (GI) (OVCAR-8) | growth inhibition (GI) (ACHN) | growth inhibition (GI) (A498) | growth inhibition (GI) (NCI-H522) | growth inhibition (GI) (786-0) | growth inhibition (GI) (COLO 205) | growth inhibition (GI) (NCI-H460) | growth inhibition (GI) (MOLT-4) | growth inhibition (GI) (SK-OV-3) | growth inhibition (GI) (RXF 393) | Activity (Escherichia coli [3]) | growth inhibition (GI) (M14) | growth inhibition (GI) (MDA-MB-468) | growth inhibition (GI) (PC-3) | growth inhibition (GI) (U-251) | growth inhibition (GI) (NCI-H226)
